Measured values taken from ChEMBL document CHEMBL4818983, “Structure-activity relationship and hypoglycemic activity of tricyclic matrines with advantage of treating diabetic nephropathy” (Eur J Med Chem, 2020).

Tested on: HepG2
Test: Increase in glucose consumption in human HepG2 cells assessed as Gx/GDMSO ratio at 25 uM by glucose oxidase assay
Type: functional
In short: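 HepG2 glucose consumption screen. Test compounds at 25 μM, metformin at 5 mM. Activity expressed as ratio of glucose consumption to DMSO-treated cells (Gx/G_DMSO).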

With O=S(=O)(c1ccccc1C(F)(F)F)N1C[C@H]2CCCN3CCC[C@@H]([C@H]23)[C@H]1CCCCO as the molecule, how does the Ratio read?
The Ratio was 1.24.

O=S(=O)(c1ccc(C(F)(F)F)cc1)N1C[C@@H]2CCCN3CCC[C@@H]([C@H]23)[C@H]1CCCCO was tested. Which Ratio did it give?
Its Ratio is 1.04.

With CCNc1nnc(CCC[C@@H]2[C@H]3CCCN4CCC[C@@H](CN2S(=O)(=O)c2ccc(C)cc2)[C@@H]34)s1 as the molecule, how does the Ratio read?
The Ratio was 0.79.

Which Ratio does the source give for CCCC[C@@H]1[C@H]2CCCN3CCC[C@H](CN1S(=O)(=O)c1ccc(C(F)(F)F)cc1)[C@@H]23 here?
Its Ratio is 1.17.

CC[C@@H]1[C@H]2CCCN3CCC[C@@H](CN1S(=O)(=O)c1ccc(C(F)(F)F)cc1)[C@@H]23 was tested. Which Ratio did it give?
Its Ratio is 1.32.

CCCC[C@@H]1[C@H]2CCCN3CCC[C@@H](CN1C(=O)Nc1c(C)cccc1C)[C@@H]23 was tested. Which Ratio did it give?
The Ratio was 1.14.

Which Ratio does the source give for CC[C@@H]1[C@H]2CCCN3CCC[C@@H](CN1S(=O)(=O)c1ccccc1C(F)(F)F)[C@@H]23 here?
The Ratio was 1.26.

With O=S(=O)(c1ccc(C(F)(F)F)cc1)N1C[C@H]2CCCN3CCC[C@@H]([C@H]23)[C@H]1CCCCO as the molecule, how does the Ratio read?
Its Ratio is 1.06.

With CNc1nnc(CCC[C@@H]2[C@H]3CCCN4CCC[C@@H](CN2S(=O)(=O)c2cccc(C(F)(F)F)c2)[C@@H]34)s1 as the molecule, how does the Ratio read?
Its Ratio is 0.86.

Nc1nnc(CCC[C@@H]2[C@H]3CCCN4CCC[C@@H](CN2S(=O)(=O)c2ccc(C(F)(F)F)cc2)[C@@H]34)o1 was tested. Which Ratio did it give?
Its Ratio is 1.18.

For CCCC[C@@H]1[C@H]2CCCN3CCC[C@H](CN1S(=O)(=O)c1ccccc1C(F)(F)F)[C@@H]23, which Ratio is on record?
The Ratio was 1.26.

With CCCC[C@@H]1[C@H]2CCCN3CCC[C@@H](CN1C(=O)Nc1cccc(C)c1)[C@@H]23 as the molecule, how does the Ratio read?
Its Ratio is 1.32.

For O=C1CCC[C@@H]2[C@H]3CCCN4CCC[C@H](CN12)[C@@H]34 [SOPHORIDINE], which Ratio is on record?
Its Ratio is 1.22.

For Nc1nnc(CCC[C@@H]2[C@H]3CCCN4CCC[C@@H](CN2S(=O)(=O)c2cccc(C(F)(F)F)c2)[C@@H]34)o1, which Ratio is on record?
Its Ratio is 1.34.

Which Ratio does the source give for O=C(O)C[C@@H]1[C@H]2CCCN3CCC[C@@H](CN1S(=O)(=O)c1cccc(C(F)(F)F)c1)[C@@H]23 here?
The Ratio was 1.06.

With Nc1nnc(CCC[C@@H]2[C@H]3CCCN4CCC[C@@H](CN2S(=O)(=O)c2cccc(C(F)(F)F)c2)[C@@H]34)s1 as the molecule, how does the Ratio read?
The Ratio was 1.04.

Which Ratio does the source give for O=C1C=CC[C@@H]2[C@H]3CCCN4CCC[C@@H](CN12)[C@@H]34 [SOPHOCARPINE] here?
The Ratio was 1.11.

Which Ratio does the source give for CCCC[C@@H]1[C@H]2CCCN3CCC[C@@H](CN1C(=O)Nc1ccccc1C(F)(F)F)[C@@H]23 here?
The Ratio was 1.03.

For CN(C)c1nnc(CCC[C@@H]2[C@H]3CCCN4CCC[C@@H](CN2S(=O)(=O)c2cccc(C(F)(F)F)c2)[C@@H]34)s1, which Ratio is on record?
Its Ratio is 0.97.

For O=C(O)CCC[C@@H]1[C@H]2CCCN3CCC[C@H](CN1S(=O)(=O)c1ccccc1C(F)(F)F)[C@@H]23, which Ratio is on record?
Its Ratio is 1.12.

For CCCC[C@@H]1[C@H]2CCCN3CCC[C@@H](CN1C(=O)Nc1ccccc1C)[C@@H]23, which Ratio is on record?
The Ratio was 1.3.

Which Ratio does the source give for Cc1ccc(S(=O)(=O)N2C[C@@H]3CCCN4CCC[C@@H]([C@H]34)[C@H]2CCCC(=O)O)cc1 here?
The Ratio was 0.87.

Which Ratio does the source give for CCCC[C@@H]1[C@H]2CCCN3CCC[C@@H](CN1S(=O)(=O)c1ccccc1C(F)(F)F)[C@@H]23 here?
The Ratio was 1.01.

For O=C(O)CCC[C@@H]1[C@H]2CCCN3CCC[C@H](CN1S(=O)(=O)c1cccc(C(F)(F)F)c1)[C@@H]23, which Ratio is on record?
The Ratio was 1.16.

O=C(O)CCC[C@@H]1[C@H]2CCCN3CCC[C@@H](CN1S(=O)(=O)c1ccc(C(F)(F)F)cc1)[C@@H]23 was tested. Which Ratio did it give?
The Ratio was 1.03.

With CCCC[C@@H]1[C@H]2CCCN3CCC[C@@H](CN1C(=O)Nc1ccc(OC(F)(F)F)cc1)[C@@H]23 as the molecule, how does the Ratio read?
The Ratio was 1.07.

COC(=O)CCC[C@@H]1[C@H]2CCCN3CCC[C@H](CN1S(=O)(=O)c1ccc(C(F)(F)F)cc1)[C@@H]23 was tested. Which Ratio did it give?
The Ratio was 1.13.

With O=C(O)CCC[C@@H]1[C@H]2CCCN3CCC[C@H](CN1S(=O)(=O)c1ccc(C(F)(F)F)cc1)[C@@H]23 as the molecule, how does the Ratio read?
Its Ratio is 0.99.

With O=S(=O)(c1ccc(C(F)(F)F)cc1)N1C[C@@H]2CCCN3CCC[C@@H]([C@H]23)[C@H]1CCCCN=C=S as the molecule, how does the Ratio read?
Its Ratio is 1.02.

How did the Ratio turn out when CCCC[C@@H]1[C@H]2CCCN3CCC[C@@H](CN1C(=O)Nc1ccc(C(F)(F)F)cc1)[C@@H]23 was run?
Its Ratio is 1.08.

Which Ratio does the source give for COC(=O)CCC[C@@H]1[C@H]2CCCN3CCC[C@H](CN1S(=O)(=O)c1ccccc1C(F)(F)F)[C@@H]23 here?
Its Ratio is 1.23.

CCCC[C@@H]1[C@H]2CCCN3CCC[C@@H](CN1S(=O)(=O)c1ccc(C)cc1)[C@@H]23 was tested. Which Ratio did it give?
The Ratio was 1.03.

For CCCC[C@@H]1[C@H]2CCCN3CCC[C@H](CN1S(=O)(=O)c1ccc(C)cc1)[C@@H]23, which Ratio is on record?
Its Ratio is 1.07.

With CCCC[C@@H]1[C@H]2CCCN3CCC[C@@H](CN1C(=O)Nc1ccc(F)cc1)[C@@H]23 as the molecule, how does the Ratio read?
The Ratio was 1.02.

How did the Ratio turn out when O=S(=O)(c1cccc(C(F)(F)F)c1)N1C[C@H]2CCCN3CCC[C@@H]([C@H]23)[C@H]1CCCCO was run?
Its Ratio is 1.25.

CCCC[C@@H]1[C@H]2CCCN3CCC[C@@H](CN1C(=O)Nc1ccc(C)cc1)[C@@H]23 was tested. Which Ratio did it give?
The Ratio was 1.04.

For CCCC[C@@H]1[C@H]2CCCN3CCC[C@@H](CN1C(=O)Nc1cccc(C(F)(F)F)c1)[C@@H]23, which Ratio is on record?
The Ratio was 1.

For CCCC[C@@H]1[C@H]2CCCN3CCC[C@H](CN1S(=O)(=O)c1cccc(C(F)(F)F)c1)[C@@H]23, which Ratio is on record?
The Ratio was 1.2.

Which Ratio does the source give for O=C1CCC[C@@H]2[C@H]3CCCN4CCC[C@@H](CN12)[C@@H]34 [MATRINE] here?
The Ratio was 1.26.

How did the Ratio turn out when CC(=O)Nc1nnc(CCC[C@@H]2[C@H]3CCCN4CCC[C@@H](CN2S(=O)(=O)c2cccc(C(F)(F)F)c2)[C@@H]34)s1 was run?
The Ratio was 0.89.

With Cc1ccc(S(=O)(=O)N2C[C@H]3CCCN4CCC[C@@H]([C@H]34)[C@H]2CCCCO)cc1 as the molecule, how does the Ratio read?
Its Ratio is 1.12.

COC(=O)CCC[C@@H]1[C@H]2CCCN3CCC[C@H](CN1S(=O)(=O)c1cccc(C(F)(F)F)c1)[C@@H]23 was tested. Which Ratio did it give?
The Ratio was 1.21.

How did the Ratio turn out when COC(=O)CCC[C@@H]1[C@H]2CCCN3CCC[C@H](CN1S(=O)(=O)c1ccc(C)cc1)[C@@H]23 was run?
Its Ratio is 1.14.

Which Ratio does the source give for Cc1ccc(S(=O)(=O)N2C[C@@H]3CCCN4CCC[C@@H]([C@H]34)[C@H]2CCCCO)cc1 here?
Its Ratio is 1.16.
